Results on 16 compounds are retold here after ChEMBL document CHEMBL3862019, “Synthesis of novel ethyl 2,4-disubstituted 8-(trifluoromethyl)pyrido[2',3':3,4]pyrazolo[1,5-a]pyrimidine-9-carboxylate derivatives as promising anticancer agents” (Bioorg Med Chem Lett, 2016).

Data set [1] in a line: Cytotoxicity against human PC3 cells assessed as cell growth inhibition by MTT assay. Conditions: PC-3. It is filed as functional, cell-based. An outline of the steps: (§1)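 IC50 values were read from dose–response curves for compounds that gave above 60% inhibition in the initial test. HUVEC (ATCC CRL-1730) served as the normal cell line.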
The nature of data set [2]: Cytotoxicity against human MDA-MB-231 cells assessed as cell growth inhibition by MTT assay. It is filed as functional, cell-based. An outline of the steps:
as §1
(In general: Formazan colour is commonly taken as a measure of viable cells.)

The subject of the next data set is HeLa. Description: Selectivity index, ratio of IC50 for HUVEC to IC50 for human HeLa cells. An outline of the steps: (§2)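 SI is the IC50 in normal HUVEC divided by the IC50 of the same compound in the cancer cell line.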
Data set [3] has as its target T1, DNA topoisomerase 1 (Homo sapiens) (UniProt P11387).
T1 sequence (whole entry): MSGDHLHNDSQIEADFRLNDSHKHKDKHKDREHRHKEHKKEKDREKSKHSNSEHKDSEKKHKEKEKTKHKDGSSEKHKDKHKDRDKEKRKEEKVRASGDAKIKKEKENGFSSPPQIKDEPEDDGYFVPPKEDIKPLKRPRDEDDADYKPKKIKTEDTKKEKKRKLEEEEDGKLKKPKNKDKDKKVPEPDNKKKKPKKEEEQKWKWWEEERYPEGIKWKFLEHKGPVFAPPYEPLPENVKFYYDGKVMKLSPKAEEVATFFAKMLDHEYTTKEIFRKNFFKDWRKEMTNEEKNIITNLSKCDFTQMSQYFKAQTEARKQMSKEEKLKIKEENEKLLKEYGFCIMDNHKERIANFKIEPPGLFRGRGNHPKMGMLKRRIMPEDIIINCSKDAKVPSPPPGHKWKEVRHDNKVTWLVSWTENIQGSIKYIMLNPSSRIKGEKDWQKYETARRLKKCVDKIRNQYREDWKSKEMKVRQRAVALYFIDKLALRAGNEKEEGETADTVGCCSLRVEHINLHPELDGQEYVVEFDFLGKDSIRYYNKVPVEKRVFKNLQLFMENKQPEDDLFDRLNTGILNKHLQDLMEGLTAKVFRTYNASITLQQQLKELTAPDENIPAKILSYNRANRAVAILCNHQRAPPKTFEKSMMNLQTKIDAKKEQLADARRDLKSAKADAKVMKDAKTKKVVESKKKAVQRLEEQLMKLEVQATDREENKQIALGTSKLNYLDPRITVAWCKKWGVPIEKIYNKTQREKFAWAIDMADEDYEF
Kind of data set: Inhibition of human DNA TOP1 assessed as suppression of supercoiled plasmid HOT1 relaxation at 10 to 20 uM preincubated with enzyme followed by substrate addition measured after 30 mins by ethidium bromide dye-based agarose gel electrophoresis. A digest of the protocol: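 Supercoiled plasmid pHOT1 was incubated with human topoisomerase I, with compound or camptothecin control at 10 and 20. Relaxation was resolved on a 1% agarose gel run with ethidium bromide, alongside supercoiled and relaxed DNA marker lanes.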

Another data set deals with HepG2. Kind of data set: Selectivity index, ratio of IC50 for HUVEC to IC50 for human HepG2 cells. A digest of the protocol: as §2
Data set [4] can be described thus: Cytotoxicity against human HeLa cells assessed as cell growth inhibition by MTT assay. It is filed as functional, cell-based. A digest of the protocol:
as §1

In another data set the test system is PC-3. Description: Selectivity index, ratio of IC50 for HUVEC to IC50 for human PC3 cells. A digest of the protocol:
as §2

The nature of data set [5]: Cytotoxicity against HUVEC assessed as cell growth inhibition by MTT assay. It is filed as toxicity, cell-based. Particulars: human. A digest of the protocol:
as §1

Data set [6] in a line: Cytotoxicity against human HepG2 cells assessed as cell growth inhibition by MTT assay. Format: functional, cell-based. A digest of the protocol: as §1
Data set [7] in a line: Selectivity index, ratio of IC50 for HUVEC to IC50 for human MDA-MB-231 cells. A digest of the protocol: as §2
The nature of data set [8]: Cytotoxicity against HUVEC assessed as cell growth inhibition up to 100 uM by MTT assay. Format: toxicity, cell-based. Conditions: human.

Each structure is given as a SMILES string. pIC50: −log10 of the molar value. The source made the active and inactive calls. The calls are words filed in the database; no cut-off is given here.

One may read the pIC50 as −log10 of the IC50, conventionally taken in molar units. For `CCOC(=O)c1cc2c(nc1C(F)(F)F)nn1c(-c3ccc[nH]3)cc(-c3ccccc3)nc21`, the negative logarithm of the IC50 (pIC50) is 4.92 in data set [1]; 4.99 in data set [2]; 4.88 in [4]; 4.02 in data set [5]; 4.83 in data set [6]. In addition, the “Ratio IC50” value is 7.26 in the data set with HeLa, 6.43 with HepG2, 7.86 with PC-3 and 9.24 in data set [7]. Further, the inhibition result in data set [3] is “Active”.

As to `CCOC(=O)c1cc2c(nc1C(F)(F)F)nn1c(-c3ccccc3)cc(C)nc21`, the results for the pIC50 in data set [2], in data set [4] and in data set [5] were 4.54, 4.53 and 4.04, respectively. Also, the “Ratio IC50” value came to 3.05 in the data set on HeLa and 3.18 in data set [7].

For `CCOC(=O)c1cc2c(nc1C(F)(F)F)nn1c(-c3c(F)cc(OC)cc3F)cc(-c3cccs3)nc21`, the pIC50 in [1] was 4.64; in data set [2], 4.68; in data set [4] it was 4.69; in data set [5], 4.03; in data set [6], 4.63. For the same compound, the “Ratio IC50” value in the data set with HeLa turned out to be 4.54; in the data set with HepG2 it was 3.94; with PC-3, 4.07; in [7], 4.39.

Turning to `CCOC(=O)c1cc2c(nc1C(F)(F)F)nn1c(CC)cc(CC)nc21`, the Activity result in [8] was “Non-Toxic”.

`CCOC(=O)c1cc2c(nc1C(F)(F)F)nn1c(-c3ccc(OC(F)(F)F)cc3)cc(-c3cccs3)nc21`: the pIC50 in data set [1] is 4.92; in data set [2], 4.76; in data set [4] it was 4.79; in data set [5], 4.05; in data set [6] it was 4.90. For the same compound, the “Ratio IC50” value in the data set on HeLa is on record as 5.58; in the data set on HepG2, 7.13; with PC-3, 7.55; in [7] it was 5.22.

As to `CCOC(=O)c1cc2c(nc1C(F)(F)F)nn1c(-c3ccc(OC)cc3)cc(-c3ccccc3)nc21`, the Activity result in [5] is recorded as “Non-Toxic”.

In the case of `CCOC(=O)c1cc2c(nc1C(F)(F)F)nn1c(C)cc(C)nc21`, the pIC50 in [1] was 4.66; in data set [2], 4.70; in data set [4], 4.74; in data set [5], 4.00; in [6] it was 4.67. Also, the “Ratio IC50” value in the data set with HeLa is listed as 5.45; with HepG2, 4.67; with PC-3, 4.48; in [7], 4.93.

On to `CCOC(=O)c1cc2c(nc1C(F)(F)F)nn1c(-c3ccc(OC)cc3)cc(-c3ccc(OC)cc3)nc21`, for which, in data set [5], the Activity entry is listed as “Non-Toxic”.

As for `CCOC(=O)c1cc2c(nc1C(F)(F)F)nn1c(C(F)(F)F)cc(C)nc21`, the pIC50 in data set [2] is 4.61; in [4] it was 4.59; in [5], 4.05. Also, the results for the “Ratio IC50” value (in the data set on HeLa; in data set [7]) were 3.44 and 3.62, respectively.

On to `O=c1[nH]cc(F)c(=O)[nH]1` [FLUOROURACIL], for which the pIC50 in [1] is 5.74; in data set [2] it was 5.72; in [4], 5.80; in [5], 4.10; in data set [6], 5.74. The “Ratio IC50” value in the data set on HeLa worked out at 49.75; in the data set on HepG2, 44.22; in the data set with PC-3, 44.22; in data set [7], 41.89.

With `CCOC(=O)c1cc2c(nc1C(F)(F)F)nn1c(-c3ccc(F)cc3)cc(-c3cccs3)nc21`, the pIC50 in [1] is 4.82; in [2], 4.77; in data set [4], 4.82; in [5], 4.07; in data set [6], 4.77. The “Ratio IC50” value with HeLa is 5.61; in the data set on HepG2 it was 5.11; in the data set with PC-3, 5.68; in data set [7], 5.02.

In the case of `CCOC(=O)c1cc2c(nc1C(F)(F)F)nn1c(-c3ccc(Cl)cc3)cc(-c3ccccc3)nc21`, in [5], the Activity entry was “Non-Toxic”.

In the case of `CCOC(=O)c1cc2c(nc1C(F)(F)F)nn1c(-c3ccc([N+](=O)[O-])cc3)cc(-c3ccccc3)nc21`, the pIC50 in data set [1] was 4.79; in data set [2] it was 4.91; in data set [4], 4.74; in [5] it was 4.04; in [6], 4.85. In addition, the “Ratio IC50” value in the data set with HeLa amounted to 4.98; with HepG2 it was 6.39; with PC-3, 5.57; in data set [7] it was 7.44.

For `CCOC(=O)c1cc2c(nc1C(F)(F)F)nn1c(-c3ccccc3C)cc(-c3cccs3)nc21`, the Activity entry in data set [5] is listed as “Non-Toxic”.

As for `CCOC(=O)c1cc2c(nc1C(F)(F)F)nn1c(-c3ccc(F)cc3)cc(-c3ccc(OC)cc3)nc21`, the pIC50 was 4.80 in data set [1]; 4.76 in data set [2]; 4.80 in data set [4]; 4.06 in data set [5]; 4.79 in data set [6]. In addition, the “Ratio IC50” value in the data set with HeLa was 5.46; in the data set with HepG2 it was 5.36; in the data set on PC-3, 5.43; in [7], 5.02.

As for `CCOC(=O)c1cc2c(nc1C(F)(F)F)nn1ccc(C)nc21`, the pIC50 is 4.94 in data set [1]; 4.92 in data set [2]; 4.97 in [4]; 4.03 in data set [5]; 4.93 in [6]. Also, the “Ratio IC50” value in the data set on HeLa stood at 8.79; with HepG2 it was 7.89; in the data set on PC-3, 8.17; in [7], 7.7. In addition, in data set [3], the inhibition result is “Active”.
